In ChEMBL document CHEMBL1629663, “Postantibiotic effects of telavancin against 16 gram-positive organisms” (Antimicrob Agents Chemother, 2009) one finds PAE and MIC data, which are given here for 1 compound.

The test system of test [1] is Staphylococcus aureus. Kind of test: Antimicrobial activity against vancomycin-intermediate-, methicillin-resistant Staphylococcus aureus 1984 assessed as time required to induce post antibiotic sub-MIC effect at 0.2 times MIC pre-exposed to Telavancin for 1 hr by plate counting method.
In test [2] the test system is Staphylococcus aureus. In words: Antimicrobial activity against vancomycin-susceptible-, methicillin-resistant Staphylococcus aureus 1130 assessed as time required to induce post antibiotic sub-MIC effect at 0.3 times MIC […] by plate counting method. It counts as functional. Summed up: (§1)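 After 1 h preexposure to 10× MIC at 35°C and 1:1,000 dilution, cultures were split, and drug was re-added to final 0.2, 0.3 or 0.4× MIC, with a drug-free tube. Viable counts were taken every 2 h until McFarland 1 turbidity. Duration was derived from log10 CFU/ml versus time curves. Two experiments were run, each with a new inoculum.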

Test [3] relates to Enterococcus faecalis. Kind of test: Antimicrobial activity against Enterococcus faecalis HMC 571 assessed as time required to induce post antibiotic sub-MIC effect at 0.3 times MIC […] by plate counting method. Type of test: functional. Summed up:
(§2)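 Mueller-Hinton broth cultures of about 5 × 10^6 CFU/ml were pre-exposed to telavancin at 10× MIC for 1 h at 35°C, then diluted 1:1,000. Telavancin was re-added to final 0.2, 0.3 or 0.4× MIC, alongside a drug-free tube. Viable counts were taken before exposure, after dilution, then every 2 h until McFarland no. 1 turbidity. Duration comes from log10 CFU/ml-versus-time plots; two separate experiments with fresh inocula.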

The next test concerns Enterococcus faecium. In words: Antimicrobial activity against Enterococcus faecium HMC 588 assessed as time required to induce sub-MIC effect at 0.3 times MIC exposed for 2 hrs by plate counting method. Type of test: functional. Summed up:
(§3)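 Unexposed Mueller-Hinton broth cultures (about 5 × 10^6 CFU/ml, 35°C) were handled as in the PA-SME set but without the 10× MIC pre-exposure. They were diluted 1:1,000, then given telavancin at final 0.2, 0.3 or 0.4× MIC, with a drug-free control. Viable counts were taken every 2 h until McFarland no. 1 turbidity. Effect duration comes from log10 CFU/ml-time plots; two separate experiments with new inocula.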

The test system of test [4] is Staphylococcus aureus. In words: Antimicrobial activity against vancomycin-intermediate-, methicillin-resistant Staphylococcus aureus 770 assessed as time required to induce sub-MIC effect at 0.2 times MIC […] by plate counting method. It counts as functional. Summed up: (§4)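 SME, viable plate count method: no prior drug exposure. About 5 × 10^6 CFU/ml in Mueller-Hinton broth at 35°C received 0.2, 0.3 or 0.4× MIC, alongside a drug-free tube. Counts were taken at the start, then every 2 h until McFarland no. 1 turbidity, as log10 CFU/ml against time. Two separate experiments, each with a new inoculum.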

Test [5] has as its system Staphylococcus aureus. Kind of test: Antimicrobial activity against vancomycin-intermediate-, methicillin-resistant Staphylococcus aureus 555 assessed as time required to induce sub-MIC effect at 0.3 times MIC […] by plate counting method. It counts as functional. In short, it runs like this: as §4
Test [6] concerns Enterococcus faecalis. Kind of test: Antimicrobial activity against Enterococcus faecalis HMC 571 assessed as time required to induce post antibiotic sub-MIC effect at 0.4 times MIC […] by plate counting method. Type of test: functional. Summed up:
(§5)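 PAE was first induced with 10× MIC for 1 h at 35°C (inoculum about 5 × 10^6 CFU/ml, Mueller-Hinton broth) and ended by 1:1,000 dilution. Cultures were then split and given 0.2, 0.3 or 0.4× MIC, with one tube left without drug. Viable counts were taken before exposure, after dilution, then every 2 h until McFarland no. 1 turbidity. Two separate experiments, each with a new inoculum.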

Test [7] has as its system Staphylococcus aureus. In words: Antimicrobial activity against heterogenous vancomycin-intermediate-, methicillin-resistant Staphylococcus aureus 873 assessed as time required to induce sub-MIC effect at 0.4 times MIC […] by plate counting method. It counts as functional. Summed up:
as §4

The test system of test [8] is Staphylococcus aureus. Kind of test: Antimicrobial activity against heterogenous vancomycin-intermediate-, methicillin-resistant Staphylococcus aureus 618 assessed as time required to induce sub-MIC effect at 0.4 times MIC […] by plate counting method. It counts as functional. In short, it runs like this: as §4
The subject of test [9] is Staphylococcus aureus. Kind of test: Antimicrobial activity against vancomycin-intermediate-, methicillin-resistant Staphylococcus aureus 555 assessed as time required to induce post antibiotic sub-MIC effect at 0.3 times MIC […] by plate counting method. Type of test: functional. In short, it runs like this:
as §5

The subject of test [10] is Streptococcus pyogenes. In words: Antimicrobial activity against Streptococcus pyogenes HMC 414 assessed as time required to induce sub-MIC effect at 0.4 times MIC exposed for 2 hrs by plate counting method. It counts as functional. In short, it runs like this:
as §3

The subject of test [11] is Staphylococcus aureus. In words: Antimicrobial activity against vancomycin-intermediate-, methicillin-resistant Staphylococcus aureus 555 assessed as time required to induce sub-MIC effect at 0.4 times MIC […] by plate counting method. Type of test: functional. Summed up: as §4
For test [12], the system named is Staphylococcus aureus. In words: Antimicrobial activity against vancomycin-susceptible-, methicillin-resistant Staphylococcus aureus 1307 by microdilution method. Type of test: functional. In general terms: Dilution methods test growth across graded concentrations, often in twofold steps.
The subject of test [13] is Staphylococcus aureus. Kind of test: Antimicrobial activity against vancomycin-resistant-, methicillin-resistant Staphylococcus aureus 510 assessed as post-antibiotic effect at 10 times MIC pre-exposed for 1 hr by plate counting method. It counts as functional. Summed up:
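Direct colony suspensions (~5 × 10^6 CFU/ml) were exposed to 10× MIC for 1 h at 35°C with shaking in Mueller-Hinton broth, then diluted 1:1,000 to remove drug. Viable plate counts were taken before exposure, at 0 h, then every 2 h until turbidity reached McFarland 1. PAE = T − C, the time for counts to rise 1 log10 versus the unexposed control. Two separate experiments were run.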

Test [14] deals with Staphylococcus aureus. In words: Antimicrobial activity against heterogenous vancomycin-intermediate-, methicillin-resistant Staphylococcus aureus 618 assessed as time required to induce sub-MIC effect at 0.2 times MIC exposed for 2 hrs by plate counting method. Type of test: functional. In short, it runs like this: as §4
In test [15] the test system is Staphylococcus aureus. In words: Antimicrobial activity against vancomycin-susceptible-, methicillin-resistant Staphylococcus aureus 1130 assessed as time required to induce post antibiotic sub-MIC effect at 0.2 times MIC pre-exposed to Telavancin for […] by plate counting method. It counts as functional. In short, it runs like this: as §1
For test [16], the system named is Staphylococcus aureus. In words: Antimicrobial activity against vancomycin-intermediate-, methicillin-resistant Staphylococcus aureus 555 assessed as post-antibiotic effect at 10 times MIC pre-exposed to Telavancin for 1 hr by plate counting method. Type of test: functional. In short, it runs like this:
(§6)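 Viable plate count method in Mueller-Hinton broth. Direct colony suspension inoculum of about 5 × 10^6 CFU/ml was exposed to 10× MIC for 1 h at 35°C in a shaking water bath, then diluted 1:1,000 to remove drug. Counts were taken before exposure, at 0 h, then every 2 h until McFarland no. 1 turbidity. PAE = T − C, the time to a 1 log10 rise versus an unexposed growth control.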

In test [17] the test system is Streptococcus pyogenes. Kind of test: Antimicrobial activity against Streptococcus pyogenes HMC 414 assessed as time required to induce sub-MIC effect at 0.3 times MIC exposed for 2 hrs by plate counting method. It counts as functional. Summed up: as §3
Test [18] concerns Staphylococcus aureus. Kind of test: Antimicrobial activity against heterogenous vancomycin-intermediate-, methicillin-resistant Staphylococcus aureus 873 assessed as time required to induce sub-MIC effect at 0.3 times MIC […] by plate counting method. It counts as functional. Summed up:
as §4

Test [19] deals with Staphylococcus aureus. Kind of test: Antimicrobial activity against heterogenous vancomycin-intermediate-, methicillin-resistant Staphylococcus aureus 618 assessed as post-antibiotic effect at 10 times MIC pre-exposed to Telavancin for 1 hr by plate counting method. It counts as functional. In short, it runs like this: as §6
The next test deals with Streptococcus agalactiae. In words: Antimicrobial activity against Streptococcus agalactiae HMC 5 by microdilution method. Type of test: functional.
The subject of test [20] is Enterococcus faecalis. In words: Antimicrobial activity against Enterococcus faecalis ATCC 29212 assessed as time required to induce post antibiotic sub-MIC effect at 0.4 times MIC […] by plate counting method. It counts as functional. Summed up: as §2

Structures are written as SMILES. Values after ≈ are worked out from the molar mass of the structure shown.

For orientation: MIC means the least concentration at which growth counts as inhibited. High values mean weaker potency, low ones greater potency.

For the compound `CCCCCCCCCCNCCN[C@@]1(C)C[C@H](O[C@H]2[C@H](Oc3c4cc5cc3Oc3ccc(cc3Cl)[C@@H](O)[C@@H](NC(=O)[C@@H](CC(C)C)NC)C(=O)N[C@@H](CC(N)=O)C(=O)N[C@H]5C(=O)N[C@H]3C(=O)N[C@H](C(=O)N[C@H](C(=O)O)c5cc(O)c(CNCP(=O)(O)O)c(O)c5-c5cc3ccc5O)[C@H](O)c3ccc(c(Cl)c3)O4)O[C@H](CO)[C@@H](O)[C@@H]2O)O[C@@H](C)[C@H]1O` [TELAVANCIN], the PAE in the test on Staphylococcus aureus [1] stood at 6.8 h; in the test on Staphylococcus aureus [2], 10 h; in the test on Enterococcus faecalis [3], 7.2 h; in the test with Enterococcus faecium it was 7.2 h; in the test with Staphylococcus aureus [4], 0.7 h; with Staphylococcus aureus [5], 1.7 h. Also, the PAE with Enterococcus faecalis [6] is 10.6 h; in the test with Staphylococcus aureus [7], 1 h; with Staphylococcus aureus [8], 2.3 h; with Staphylococcus aureus [9] it was 10.3 h; in the test with Streptococcus pyogenes [10], 0.4 h; in the test with Staphylococcus aureus [11], 4.3 h. In addition, the PAE was 1.3 h in the test on Staphylococcus aureus [13]; 0.3 h in the test on Staphylococcus aureus [14]; 5.4 h with Staphylococcus aureus [15]; 3.4 h with Staphylococcus aureus [16]; 0 h in the test on Streptococcus pyogenes [17]; 0.5 h in the test on Staphylococcus aureus [18]. Also, the results for the PAE with Staphylococcus aureus [19] and in the test with Enterococcus faecalis [20] were 1.7 h and above 10.7 h, respectively. Besides, the MIC with Staphylococcus aureus [12] and against Streptococcus agalactiae was 0.12 µg/mL (≈ 0.0684 µM) in each case.
